Calls of active or inactive are those of the source. No cut-off for these calls is given here.
What was measured:
[1] = Cytotoxicity against human PBMCs assessed as residual metabolic activity at 20 uM after 18 hrs by MTS assay; type: ADME, cell-based, PBMC; details: read-out: Activity
Outline: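 Ficoll-isolated human PBMC, 1 × 10^6 cells/mL in supplemented RPMI 1640 with 10% FBS, exposed 18 h to 20 μM compound (DMSO ≤0.1% final) in triplicate. Metabolic activity read by MTS (CellTiter 96 AQueous One) and expressed relative to vehicle-treated control.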

PBMC [2] = experiment: Immunomodulatory activity in human PBMCs assessed as increase in PMA/ionomycin-induced IL-1beta release at 20 uM incubated for 18 hrs by multiplexed cytokine assay; type: functional, cell-based
Outline: (§1)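 Ficoll-isolated human PBMC, 1 × 10^6 cells per well, treated with 20 μM compound (DMSO ≤0.1%) plus PMA 3.33 ng/mL and ionomycin 500 nM for 18 h at 37 °C, 5% CO2. Cell-free supernatant cytokines measured by CBA human inflammatory kit on a flow cytometer against recombinant standards. Reported as % of PMA/ionomycin-only release; duplicates, three experiments, three donors.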

PBMC [3] = experiment: Immunomodulatory activity in human PBMCs assessed as increase in PMA/ionomycin-induced IL8 release at 20 uM incubated for 4 to 40 hrs by multiplexed cytokine assay; type: functional, cell-based
Outline: (§2)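 PBMC time course: 20 μM compound with PMA 3.33 ng/mL and ionomycin 500 nM. Supernatants collected at 4, 18 and 40 h and cytokines read by cytometric bead array. Compared with PMA/ionomycin-only control; two independent experiments in duplicate, two donors.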

PBMC [4] = experiment: Immunomodulatory activity in human PBMCs assessed as increase in PMA/ionomycin-induced IL10 release at 20 uM incubated for 4 to 40 hrs by multiplexed cytokine assay; type: functional, cell-based; outline: as §2
PBMC [5] = experiment: Immunomodulatory activity in human PBMCs assessed as increase in PMA/ionomycin-induced IL6 release at 20 uM by multiplexed cytokine assay; type: functional, cell-based; details: TDE = time-dependent effect; outline: as §1
PBMC [6] = experiment: Immunomodulatory activity in human PBMCs assessed as increase in PMA/ionomycin-induced IL-1beta release incubated for 18 hrs by multiplexed cytokine assay; type: functional, cell-based
PBMC [7] = experiment: Immunomodulatory activity in human PBMCs assessed as increase in PMA/ionomycin-induced IL8 release at 0.2 to 200 uM incubated for 18 hrs by multiplexed cytokine assay; type: functional, cell-based
Outline: (§3)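 Human PBMC stimulated with PMA 3.33 ng/mL and ionomycin 500 nM plus compound at 0.2, 2, 20 or 200 μM for 18 h. Supernatant cytokines quantified by cytometric bead array. Compared with PMA/ionomycin-only cells; two independent experiments in duplicate, two donors, mean ± SD.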

PBMC [8] = experiment: Immunomodulatory activity in human PBMCs assessed as increase in PMA/ionomycin-induced IL8 release at 20 uM incubated for 18 hrs by multiplexed cytokine assay; type: functional, cell-based
PBMC [9] = experiment: Immunomodulatory activity in human PBMCs assessed as increase in PMA/ionomycin-induced IL10 release at 0.2 to 200 uM incubated for 18 hrs by multiplexed cytokine assay; type: functional, cell-based; outline: as §3
PBMC [10] = experiment: Immunomodulatory activity in human PBMCs assessed as increase in PMA/ionomycin-induced IL6 release incubated for 18 hrs by multiplexed cytokine assay; type: functional, cell-based
PBMC [11] = experiment: Immunomodulatory activity in human PBMCs assessed as increase in PMA/ionomycin-induced TNFalpha release at 20 uM incubated for 18 hrs by multiplexed cytokine assay; type: functional, cell-based; outline: as §1
PBMC [12] = experiment: Immunomodulatory activity in human PBMCs assessed as increase in PMA/ionomycin-induced TNFalpha release at 20 uM by multiplexed cytokine assay; type: functional, cell-based; details: TDE = time-dependent effect; outline: as §1
[13] = biological target: T1, Toll-like receptor 9 (Homo sapiens) (UniProt Q9NR96); experiment: Agonist activity at human TLR9 expressed in Ramos blue cells assessed as stimulation of NF-kB/AP-1 activity at 20 uM incubated for 18 hrs using quanti blue assay based SEAP reporter gene assay; type: functional, cell-based
T1 sequence (whole entry): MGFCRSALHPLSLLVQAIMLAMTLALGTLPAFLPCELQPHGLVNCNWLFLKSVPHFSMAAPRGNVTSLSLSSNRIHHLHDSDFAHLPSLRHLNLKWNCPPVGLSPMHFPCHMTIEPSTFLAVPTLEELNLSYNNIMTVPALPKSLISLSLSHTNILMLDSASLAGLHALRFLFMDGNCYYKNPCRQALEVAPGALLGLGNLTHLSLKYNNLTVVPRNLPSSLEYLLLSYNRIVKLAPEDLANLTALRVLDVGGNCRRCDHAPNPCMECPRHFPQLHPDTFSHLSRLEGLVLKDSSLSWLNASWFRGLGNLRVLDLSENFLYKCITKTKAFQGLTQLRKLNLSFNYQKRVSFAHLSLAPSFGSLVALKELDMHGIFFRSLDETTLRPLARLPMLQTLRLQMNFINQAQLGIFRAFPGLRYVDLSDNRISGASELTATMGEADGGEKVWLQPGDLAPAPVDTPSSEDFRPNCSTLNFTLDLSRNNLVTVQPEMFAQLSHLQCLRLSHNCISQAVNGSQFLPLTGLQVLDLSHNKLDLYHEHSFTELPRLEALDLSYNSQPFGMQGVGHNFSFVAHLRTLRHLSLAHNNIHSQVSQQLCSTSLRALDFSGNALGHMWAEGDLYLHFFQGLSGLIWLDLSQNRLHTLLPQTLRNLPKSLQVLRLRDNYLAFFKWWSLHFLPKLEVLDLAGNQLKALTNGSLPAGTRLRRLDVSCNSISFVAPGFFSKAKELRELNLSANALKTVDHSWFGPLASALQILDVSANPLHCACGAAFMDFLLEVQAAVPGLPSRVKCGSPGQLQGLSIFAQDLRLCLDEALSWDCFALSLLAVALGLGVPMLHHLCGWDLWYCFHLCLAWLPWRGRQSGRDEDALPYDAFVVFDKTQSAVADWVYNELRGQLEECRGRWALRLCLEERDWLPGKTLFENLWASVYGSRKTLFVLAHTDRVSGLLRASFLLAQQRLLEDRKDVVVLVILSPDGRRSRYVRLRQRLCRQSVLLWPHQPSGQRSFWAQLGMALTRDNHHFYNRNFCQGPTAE
Outline: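 Ramos-Blue control cells (TLR3/7/9 and Nod1, no Nod2; stable NF-κB/AP-1-inducible SEAP reporter) at 1 × 10^6 cells/mL, exposed 18 h to 20 μM compound. SEAP in supernatant read with QUANTI-Blue reagent (3 h, 37 °C), absorbance 640 nm; activity compared with untreated cells.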

PBMC [14] = experiment: Immunomodulatory activity in human PBMCs assessed as increase in PMA/ionomycin-induced TNFalpha release incubated for 18 hrs by multiplexed cytokine assay; type: functional, cell-based; outline: as §1
PBMC [15] = experiment: Immunomodulatory activity in human PBMCs assessed as increase in PMA/ionomycin-induced IL-1beta release at 20 uM by multiplexed cytokine assay; type: functional, cell-based; details: TDE = time-dependent effect; outline: as §1
PBMC [16] = experiment: Immunomodulatory activity in human PBMCs assessed as increase in PMA/ionomycin-induced IL-12p70 release at 20 uM by multiplexed cytokine assay; type: functional, cell-based; details: TDE = time-dependent effect; outline: as §1
PBMC [17] = experiment: Immunomodulatory activity in human PBMCs assessed as increase in PMA/ionomycin-induced IL10 release at 20 uM incubated for 18 hrs by multiplexed cytokine assay; type: functional, cell-based
PBMC [18] = experiment: Immunomodulatory activity in human PBMCs assessed as increase in PMA/ionomycin-induced IL-12p70 release incubated for 18 hrs by multiplexed cytokine assay; type: functional, cell-based

Row | SMILES | viability at 18 h, 20 µM [1] [%] | Activity (PBMC [2]) | Activity (PBMC [3]) | Activity (PBMC [4]) | Activity (PBMC [5]) | Activity (PBMC [6]) | Activity (PBMC [7]) | Activity (PBMC [8]) | Activity (PBMC [9]) | Activity (PBMC [10]) | Activity (PBMC [11]) | Activity (PBMC [12]) | Activity [13] | Activity (PBMC [14]) | Activity (PBMC [15]) | Activity (PBMC [16]) | Activity (PBMC [17]) | Activity (PBMC [18])
1 | CCCCOC(=O)[C@@H](CCC(N)=O)NC(=O)[C@H](C)NC(=O)[C@@H](C)O[C@H]1[C@H](O)[C@@H](CO)OC(O)[C@@H]1NC(C)=O (stereo partly specified) [MURABUTIDE] | ≥ 90 | Active | inactive | inactive | tde | Dose-dependent effect | inactive | inactive | inactive | Dose-dependent effect | Active | tde | inactive | Dose-dependent effect | tde | tde | inactive | Dose-dependent effect
2 | CCOC(=O)CC[C@@H](NC(=O)[C@H](C)NC(=O)C1=C2c3ccccc3S(=O)(=O)N2CCC1)C(=O)OCC | ≥ 90 | Active |  |  |  |  |  | inactive |  |  |  |  | inactive |  |  |  | inactive | 
3 | CCOC(=O)CC[C@@H](NC(=O)[C@H](C)NC(=O)COCCN1C(=O)c2ccccc2S1(=O)=O)C(=O)OCC | ≥ 90 | inactive |  |  |  |  |  | inactive |  |  | inactive |  | inactive |  |  |  | inactive | 
4 | CCOC(=O)CC[C@@H](NC(=O)[C@H](C)NC(=O)CCCCN1C(=O)c2ccccc2S1(=O)=O)C(=O)OCC | ≥ 90 | inactive |  |  |  |  |  | inactive |  |  | inactive |  | inactive |  |  |  | inactive | 
5 | CCOC(=O)CC[C@@H](NC(=O)[C@H](C)NC(=O)COCCN1C(=O)c2ccccc2S1(=O)=O)C(N)=O | ≥ 90 | inactive |  |  |  |  |  | inactive |  |  | inactive |  | inactive |  |  |  | inactive | 
6 | CCOC(=O)CC[C@@H](NC(=O)[C@H](C)NC(=O)CNC(=O)c1cc2ccccc2[nH]1)C(N)=O | ≥ 90 | inactive |  |  |  |  |  | inactive |  |  | inactive |  | inactive |  |  |  | inactive | 
7 | CCOC(=O)CC[C@@H](NC(=O)[C@H](C)NC(=O)CCCCN1C(=O)c2ccccc2S1(=O)=O)C(N)=O | ≥ 90 | inactive |  |  |  |  |  | inactive |  |  | inactive |  | inactive |  |  |  | inactive | 
8 | CCOC(=O)CC[C@@H](NC(=O)[C@H](C)NC(=O)CNC(=O)c1cc2ccccc2[nH]1)C(=O)OCC | ≥ 90 | Active | inactive | inactive | tde | Dose-dependent effect | inactive | inactive | inactive | Dose-dependent effect | Active | tde | inactive | Dose-dependent effect | tde | tde | inactive | Dose-dependent effect

Reference: ChEMBL document CHEMBL2163344, “Immunomodulatory properties of novel nucleotide oligomerization domain 2 (nod2) agonistic desmuramyldipeptides” (J Med Chem, 2012)
